Experimental data from different studies.
Protocols differ between the studies behind these lines.
EGFR: Epidermal growth factor receptor (EGFR, Homo sapiens, UniProt P00533)
EGFR L861Q: Epidermal growth factor receptor (EGFR, Homo sapiens, UniProt P00533, L861Q)
EGFR del752-759: Epidermal growth factor receptor (EGFR, Homo sapiens, UniProt P00533, del752-759)
EGFR L858R/T790M: Epidermal growth factor receptor (EGFR, Homo sapiens, UniProt P00533, L858R/T790M)
EGFR G719C: Epidermal growth factor receptor (EGFR, Homo sapiens, UniProt P00533, G719C)
EGFR T790M: Epidermal growth factor receptor (EGFR, Homo sapiens, UniProt P00533, T790M)

`CC(C)[C@@H]1NC(=O)CC(c2ccccc2)NC(=O)CC(CCC(N)=O)NC(=O)[C@H](Cc2ccc(O)cc2)NC(=O)[C@H](Cc2ccc(O)cc2)NC(=O)[C@H](Cc2ccccc2)NC(=O)[C@@H](Cc2ccc(O)cc2)NC(=O)CSC[C@@H](C(=O)NCC(N)=O)NC(=O)CCNC(=O)[C@H](CCCNC(=N)N)NC(=O)[C@H](CCCNC(=N)N)NC(=O)[C@H](Cc2ccc(O)cc2)NC(=O)[C@H](C(C)C)NC(=O)[C@H](C(C)C)NC(=O)[C@H](CC(N)=O)NC1=O` (stereo partly drawn) gave a kon of 165000 M⁻¹ s⁻¹ (EGFR; binding, SPR).
For `COc1cc2ncnc(Nc3ccc(Oc4ccccc4)cc3C)c2cc1OC`, the inhibition was 76% (EGFR L861Q; enzyme activity, inhibitor; 1 µM).
`N[C@@H]1CCN(c2nccc(-c3cnn4ncccc34)n2)C1` has a remaining binding of 100% (EGFR del752-759; binding; 1 µM).
For `C=CC(=O)Nc1cc(Nc2nc(N3CCc4sccc4C3)c3cccnc3n2)c(OC)cc1N1CCN(C(C)=O)CC1`, the inhibition was 19.4% (EGFR L858R/T790M; enzyme activity, inhibitor, ELISA; 0.1 µM).
`Cc1ccc(NC(=O)c2ccc(C)c(C(F)(F)F)c2)cc1C#Cc1nn(C2CCC(O)CC2)c2ncnc(N)c12` (stereo not drawn) has a remaining signal of 0% (EGFR L861Q; cell-free assay; 10 µM).
With `CC1CCCN1c1nccc(-c2cnn3ncccc23)n1` (stereo not drawn) the remaining binding was 100% (EGFR G719C; binding; 1 µM).
With `CNC(=O)Nc1ccc2c(c1)[C@@]1(CC2)OC(=O)N(CC(=O)N(Cc2ccc(F)cc2)[C@@H](C)C(F)(F)F)C1=O` the remaining binding was 85% (Epidermal growth factor receptor (EGFR, Homo sapiens, UniProt P00533, del747-752/P753S); cell-free assay, competition with immobilised ligand; 1 µM).
For `CN(c1nccc(-c2cnn3ncccc23)n1)C1CC1`, the remaining binding was 100% (EGFR del752-759; binding; 1 µM).
`NS(=O)(=O)c1cc(NC(=O)Cc2ccccc2)ccc1Oc1cccc(Cl)c1` gave a remaining binding of 63% (EGFR G719C; cell-free assay, competition with immobilised ligand; 1 µM).
With `Cc1cc(NC(=O)c2cccc3cc(-c4cccc5[nH]nc(N)c45)ccc23)ccc1F` the activity vs control was 103% (EGFR L858R/T790M; enzyme activity, inhibitor; 0.1 µM).
`CN(CCCC(F)(F)F)c1nccc(-c2cnn3ncccc23)n1` has a remaining binding of 78% (EGFR T790M; binding; 1 µM).
`Cc1ccc(NC(=O)c2ccc(CN3CCN(C)CC3)cc2)cc1Nc1nc(-c2cccnc2)cs1` has a remaining signal of 99.6% (EGFR; cell-free assay; 0.5 µM).
`COc1cc(Cl)c(C(=O)N[C@@H](CN[C@H]2CC[C@@H](N)CC2)Cc2ccc(C#N)cc2)cc1-c1ccc(CN[C@H](C)c2ccc(C)cc2)o1` has a remaining activity of 103% (EGFR; enzyme activity, inhibitor; 1 µM).
For `CO[C@@H](C)c1c(Nc2ccc([C@@H](N(C)C(=O)C3CCS(=O)(=O)CC3)C(F)(F)F)cc2)cnc2cc(Cl)nn12`, the remaining binding was 100% (EGFR T790M; cell-free assay, competition with immobilised ligand; 1 µM).
`CC(C)(C)c1nc(-c2cccc(NS(=O)(=O)c3c(F)cccc3F)c2F)c(-c2ccnc(N)n2)s1` gave a remaining activity of 119% (EGFR; enzyme activity, inhibitor, radiometric; 1 µM).
`CN(C(=O)c1ccccc1)c1cc(N(C)c2ccc3c(c2)CCc2ccc(C(=O)NCCN4CCOCC4)cc2C3=O)ccc1F` gave a remaining binding of 77% (EGFR L858R/T790M; cell-free assay, competition with immobilised ligand; 1 µM).
With `COc1cc(-c2cc(-c3ccc(N4CCNCC4)cc3)cnc2N)cc(OC)c1OC` the inhibition was 26% (Epidermal growth factor receptor (EGFR, Homo sapiens, UniProt P00533, L858R); enzyme activity, inhibitor; 0.1 µM).
`Cc1nc(Cc2cccc(C(F)(F)F)c2)sc1-c1ccc(C(N)=O)nc1` gave a remaining binding of 94% (EGFR G719C; cell-free assay, competition with immobilised ligand; 1 µM).
For `Nc1ncnc2occ(-c3ccc(NC(=O)Nc4cc(C(F)(F)F)ccc4F)cc3)c12`, the remaining signal was 13% (EGFR L858R/T790M; cell-free assay; 20 µM).
With `CN([C@@H]1CCc2c(CC(=O)O)c3cc(S(C)(=O)=O)ccc3n2C1)S(=O)(=O)c1ccc(F)cc1` the remaining binding was 100% (EGFR L861Q; cell-free assay, competition with immobilised ligand; 1 µM).
For `Cc1ccc(C(=O)Nc2ccc(CN3CCN(C)CC3)c(C(F)(F)F)c2)cc1C#Cc1cnc2cccnn12`, the remaining signal was 55% (EGFR; cell-free assay; 23.5 nM).
